A selection: hits, their analogues and other compounds. The true share with any hit is near 4.5%.
GPR7 antag – GPR7 receptor antagonists, primary screen, cell-based, fluorescence, single concentration | GPR7-expressing cells, fluorescence antagonist assay | AID 1861, 2009 | 1.1% of 290,000 active | inhibition, % at 4.4 µM; in the data active = inhibition above about 16%, passing the limit was not always enough;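 note: cells stimulated with the agonist NPW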
TAAR1 antag – human TAAR1 antagonists, primary screen, Fluo-8 calcium fluorescence, CHO RD-HGA16 cells; antagonist; inhibition, % at 3 µM; 1.5% of 360,000 active; AID 624466, 2012;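 active = inhibition above a per-plate cutoff, the mean inhibition of test compounds on that plate plus 3 SD, cut at about 49% in these data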
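Material: CHO RD-HGA16 cells bearing hTAAR1; compound dosing: one-point dosing, 3 µM nominal final; schedule: dye loading 75 min at 37 °C, then 30 min room temperature; measured by: calcium fluorescence with Fluo-8; control set: vehicle and agonist controls; replication: n of 1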
TAAR1 ag – human TAAR1 agonists, primary screen, Fluo-8 calcium fluorescence, CHO RD-HGA16 cells. Trace amine-associated receptor 1 (Homo sapiens), Q96RJ0. activation, % at 3 µM. vehicle wells 0%, saturating PEA agonist 100%. 0.99% of 360,000 active;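 active = activation above the mean activation of all test compounds in the run plus 3 SD, cut at about 38% in these data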
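Assay system: CHO-derived RD-HGA16 cells with stable Gα16 and human TAAR1; timing: 17-24 h seeding, 75 min 37 °C dye, 30 min RT; read-out: % activation from peak over basal fluorescence ratio, DMSO-to-PEA scaled; measured by: kinetic Fluo-8 calcium fluorescence; benchmarks: low control DMSO, high control PEA (EC100); doses: 3 µM single concentration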
OX1R antag-1 – OX1R (HCRTR1) antagonists, primary screen, fluorescence, CHO/OX1R cells, Fluo-8 calcium, orexin A; 0.43% of 330,000 active; inhibition, % at 5 µM; Orexin/Hypocretin receptor type 1 (Homo sapiens), O43613; Fluo-8 calcium fluorescence;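 active = inhibition above its plate's threshold, mean inhibition of all tested compounds on the plate plus 3 SD, cut at about 37% in these data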
Target sequence (O43613 whole entry, looked up): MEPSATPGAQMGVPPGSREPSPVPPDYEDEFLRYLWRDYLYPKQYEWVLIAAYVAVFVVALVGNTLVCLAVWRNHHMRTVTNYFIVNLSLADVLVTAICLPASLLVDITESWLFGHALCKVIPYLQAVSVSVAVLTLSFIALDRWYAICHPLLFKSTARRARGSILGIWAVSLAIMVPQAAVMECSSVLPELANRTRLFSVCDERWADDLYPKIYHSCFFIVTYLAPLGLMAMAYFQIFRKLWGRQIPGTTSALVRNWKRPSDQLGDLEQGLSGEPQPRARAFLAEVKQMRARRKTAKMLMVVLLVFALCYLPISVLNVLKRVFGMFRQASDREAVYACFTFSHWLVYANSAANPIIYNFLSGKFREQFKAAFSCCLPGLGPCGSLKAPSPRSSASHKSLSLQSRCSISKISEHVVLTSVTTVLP
OX1R antag-2 – antagonists of human orexin 1 receptor (OX1R). Orexin/Hypocretin receptor type 1 (Homo sapiens), O43613. OX1R-expressing cells, FRET antagonist read-out. inhibition, % at 6.6 µM. 1.8% of 330,000 active. AID 485270, 2010; in the data active = inhibition mostly above about 38%, no sharp cut-off; inactive = mostly below about 40%
CHO parental Ca – ATP-evoked calcium signal inhibitors, parental CHO, primary screen, counter-screen for OX1R antagonist project, cell-based, fluorescence, Fluo-8 calcium dye. 0.63% of 330,000 active. inhibition, % at 5.6 µM. AID 463079, 2010. parental CHO-K1, ATP-induced calcium, Fluo-8 fluorescence;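 active = inhibition above that plate's mean sample inhibition plus 3 SD, cut at about 26% in these data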
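Assay system: untransfected parental CHO cell line. Also added: ATP agonist challenge. Dosing: one dose, 5.6 µM nominal. Measured by: Fluo-8 fluorescence. Read-out: % inhibition. Benchmarks: ATP wells versus no-ATP DMSO wells. Repeats: no replicates.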
TAAR1 nonsel count – nonselective antagonists in TAAR1 counter-screen cells, counter-screen for hTAAR1 antagonist project, cell-based, fluorescence, calcium. shares compounds with TAAR1 antag. counterscreen cell line, antagonist mode. inhibition, % at 3 µM. 77% of 2,400 active; in the data active = inhibition above about 22%;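 note: CHO-Ga16 host cells stimulated with ATP at an EC80 level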
TAAR1 antag conf – human TAAR1 antagonists, retest of hits, confirmation, cell-based, fluorescence; TAAR1-expressing cells, fluorescence antagonist read-out; AID 651785, 2012; 40% of 2,400 active; shares compounds with TAAR1 antag; inhibition, % at 3 µM; in the data active = inhibition above about 49%;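 note: CHO-Ga16 host cells challenged with agonist PEA near its EC80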
Ga16 nonsel ag – calcium activation in Ga16-expressing cells, counter-screen for TAAR1 antagonist project, cell-based, fluorescence. shares compounds with TAAR1 antag. agonist counterscreen. activation, % at 3 µM. 18% of 2,400 active; in the data active = activation above about 12%
TAAR1 ag count – TAAR1 activation by candidate antagonists – cell-based, fluorescence, counter-screen for TAAR1 antagonist project; AID 651955, 2012; hTAAR1 cell line, agonist mode; 2% of 2,400 active; shares compounds with TAAR1 antag; activation, % at 3 µM; in the data active = activation above about 37%;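 note: CHO cells stably expressing TAAR1 with calcium dye readout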
Hits are given with their value; 0 = inactive; - = no result shown.

SMILES	GPR7 antag	TAAR1 antag	TAAR1 ag	OX1R antag-1	OX1R antag-2	CHO parental Ca	TAAR1 nonsel count	TAAR1 antag conf	Ga16 nonsel ag	TAAR1 ag count
CC(=O)c1ccc2c(c1)C1C(Cl)C(Sc3ccccc3[N+](=O)[O-])CC1C(c1ccccc1[N+](=O)[O-])N2 (configuration not stated)	0	58.5	0	0	0	0	34.4	0	0	0
COc1cccc(C2=NOC(C(=O)N3CCC4(CC3)OCCO4)C2)c1 (configuration not stated)	0	0	0	0	0	0	-	-	-	-
O=c1[nH]c2ccccc2n1C1CCN(C(CCc2ccccc2)c2nnnn2C2CCCCC2)CC1 (configuration not stated)	-	58.0	0	-	-	-	26.2	0	0	0
O=P(Nc1ccccc1)(Oc1ccccc1)Oc1ccccc1	0	74.4	0	0	0	0	27.4	59.3	0	0
O=c1[nH]c2ccccc2n1C1CCN(C(c2cccs2)c2nnnn2Cc2ccccc2)CC1 (configuration not stated)	-	0	0	-	-	-	-	-	-	-
COC(=O)c1ccc(NC(=O)CSc2nc3ccc(N4C(=O)C5C6C=CC(C6)C5C4=O)cc3s2)cc1 (configuration not stated)	0	88.2	0	0	0	0	41.4	64.9	16.9	0
Cc1cccn2c(=O)c3c(nc12)N1CCCCCC1C1(C3)C(=O)N(C)C(=O)N(C)C1=O (configuration not stated)	0	0	0	0	0	0	-	-	-	-
O=C1NCN(c2ccccc2)C12CCN(C(c1ccccc1)c1nnnn1Cc1ccccc1)CC2 (configuration not stated)	-	53.0	0	-	-	-	0	0	0	0
Cc1cccc(NP(=O)(Oc2ccccc2)Oc2ccccc2)c1C	0	73.4	0	0	0	0	23.9	0	0	0
C=C1C(C)C2C(Cc3ccccc3)NC(=O)C23C(OC(C)=O)C=CC(C)(O)CC(C)CC=CC3C1O (configuration not stated)	-	0	0	-	-	-	-	-	-	-
O=C(c1ccc(N2CC3CC(C2)c2cccc(=O)n2C3)c([N+](=O)[O-])c1)N1CCCCC1 (configuration not stated)	0	0	0	0	0	0	-	-	-	-
Cc1c(C(=O)N2CCC3(CC2)OCCO3)sc2ncnc(N3CCN(c4ccccn4)CC3)c12	0	61.3	0	0	0	0	27.9	50.2	0	0
COc1ccccc1OCCCn1cc(C(=O)c2ccco2)c2ccccc21	0	53.9	0	0	0	0	27.0	0	0	0
CC(=O)C1(c2ccccc2)CCN(C(=O)C2CCC(=O)N(CCc3cccc(F)c3)C2)CC1 (configuration not stated)	0	61.1	0	0	0	0	0	0	0	0
CSCCC(c1nnnn1C1CCCC1)N1CCC2(CC1)C(=O)NCN2c1ccccc1 (configuration not stated)	-	0	0	-	-	-	-	-	-	-
CCN1CCN(C(=O)COc2ccc3oc4c(c3c2)CCCC4)CC1	-	0	0	0	0	0	-	-	-	-
CSCCC(c1nnnn1-c1c(C)cccc1C)N1CCC(n2c(=O)[nH]c3ccccc32)CC1 (configuration not stated)	-	53.2	0	-	-	-	24.3	54.9	0	0
CSCCC(c1nnnn1C1CCCC1)N1CCC(n2c(=O)[nH]c3ccccc32)CC1 (configuration not stated)	-	55.8	0	-	-	-	22.7	0	0	0
CSCCC(c1nnnn1Cc1ccccc1)N1CCC(n2c(=O)[nH]c3ccccc32)CC1 (configuration not stated)	-	70.2	0	-	-	-	22.2	52.0	0	0
O=c1[nH]c2ccccc2n1C1CCN(C(CCc2ccccc2)c2nnnn2Cc2ccccc2)CC1 (configuration not stated)	-	54.8	0	-	-	-	0	0	0	0
C=C1[C@@H](C)[C@H]2[C@H](Cc3ccccc3)NC(=O)[C@]23OC(=O)/C=C/[C@H](O)CCC[C@@H](C)C/C=C/[C@H]3[C@@H]1O	0	71.8	0	0	0	0	32.0	55.2	0	0
O=C1NCN(c2ccccc2)C12CCN(C(CCc1ccccc1)c1nnnn1Cc1ccccc1)CC2 (configuration not stated)	-	0	0	-	-	-	-	-	-	-
O=P(Nc1cccnc1)(Oc1ccccc1Cl)Oc1ccccc1Cl	0	69.9	0	0	0	0	31.6	0	0	0
O=C(c1ccco1)c1cn(Cc2ccc(Cl)cc2)c2ccccc12	0	0	0	0	0	0	-	-	-	-
O=C1NCN(c2ccccc2)C12CCN(C(c1ccnc3ccccc13)c1nnnn1-c1ccc3c(c1)OCCO3)CC2 (configuration not stated)	-	59.2	0	-	-	-	28.5	0	0	0
SMILES	GPR7 antag	TAAR1 antag	TAAR1 ag	OX1R antag-1	OX1R antag-2	CHO parental Ca	TAAR1 nonsel count	TAAR1 antag conf	Ga16 nonsel ag	TAAR1 ag count
CCOC(=O)c1ccc(N2C(=O)CC(N3CCC(C#N)(c4ccccc4)CC3)C2=O)cc1 (configuration not stated)	0	0	0	0	0	0	-	-	-	-
CCCNC(=O)Cn1cnc2sc(C(=O)N3CCC4(CC3)OCCO4)c(C)c2c1=O	0	0	0	0	0	0	-	-	-	-
Cc1ccccc1C(=O)NCCN1CCC2(CC1)C(=O)NCN2c1ccccc1	-	0	0	-	-	-	-	-	-	-
CSCCC(c1nnnn1Cc1ccccc1)N1CCC2(CC1)C(=O)NCN2c1ccccc1 (configuration not stated)	-	52.4	0	-	-	-	27.9	0	0	0
COC(=O)c1c2[n+](cc3cc(OC)c(OC)cc13)CCc1cc(OC)c(OC)cc1-2	-	0	0	0	0	0	-	-	-	-
C[C@]12CCC(=O)C=C1C=CC1C2CC[C@]2(C)C(=O)CCC12 (some centres not stated)	-	0	0	0	0	0	-	-	-	-
